Bioassay records from PubChem.
Runt-SMMHC FRET – inhibitors of RUNX1 Runt–CBFb-SMMHC binding, primary screen, biochemical, FRET, Cerulean-Runt, Venus-CBFb-SMMHC, uHTS | 220,000 compounds, 0.74% hits | inhibition, % at 20 µM | Cerulean-Runt/Venus-CBFb-SMMHC FRET ratio 530/480, 1 h | Runt-related transcription factor 1 (Homo sapiens) + Core-binding factor subunit beta …;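 active means mean inhibition across duplicate retests at 20 µM reaching about 50%, limit read from the data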;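 further: 0% = DMSO wells and 100% = wells with excess untagged CBFb-SMMHC; inhibitors lower the FRET ratio by blocking Runt binding to CBFb-SMMHC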
RanGTP-Imp inh – inhibitors of RanGTP-importin-beta interaction, primary screen, biochemical, FRET, CFP-Ran, YFP-importin-beta, homogeneous | Ran GTPase (GTP-bound) - importin-beta complex | cell-free CFP-Ran/YFP-importin-beta FRET ratio | inhibition, % (no concentration beside the values) | 300,000 compounds, 1.1% hits | AID 2216, 2009;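 active means more than half of the replicate wells show a fall in the fluorescence ratio signal beyond about 16%, limit read from the data, passing the limit was not always enough; inconclusive means exactly half of the replicate wells pass the set limit; inactive means fewer than half of replicates pass the limit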;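 further: 0% = DMSO wells and 100% = Ran loaded with GDP instead of GTP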
Runt-CBFb FRET – inhibitors of RUNX1 Runt–CBFb binding, primary screen, biochemical, FRET, Cerulean-Runt, Venus-CBFb, uHTS; Cerulean-Runt/Venus-CBFb FRET ratio 530/480, 1 h; Runt-related transcription factor 1 (Homo sapiens) + Core-binding factor subunit beta …; 220,000 compounds, 0.46% hits; inhibition, % at 20 µM;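 active means inhibition over about 50% at 20 µM in the single-dose screen, limit read from the data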;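 further: 0% = DMSO wells and 100% = excess unlabeled CBFb competitor control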
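Measured by: fluorescence energy transfer, 422 nm excitation, 530/480 nm emission; Assay system: Cerulean-Runt domain; Medium: Tris pH 7.5 buffer with BSA; Measure: loss of energy transfer signal; Controls: 5 µM unlabeled CBFb as full-inhibition high control; Incubation: protein complex preformed 1 h, compound exposure 1 h, room temperature, dark.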
IMP-1 inh-1 – IMP-1 metallo-beta-lactamase inhibitors, primary screen, biochemical, epi-absorbance readout, Pseudomonas aeruginosa enzyme; AID 1556, 2009; 290,000 compounds, 0.45% hits; purified IMP-1, nitrocefin hydrolysis, epi-absorbance fluorescence; inhibition, % at 5.6 µM;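 active means inhibition above the mean plus 3 SD of all compounds in the same screening run, cut at about 4.5% in these data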;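 further: 0% = IMP-1 with DMSO and 100% = DMSO wells lacking enzyme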
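System: purified IMP-1 / Input: IMP-1 dispensed at 0.2 nM / Medium: 50 mM HEPES pH 7.1, 50 µM ZnSO4, 0.05% Brij 35 / Timing: 15 min enzyme–compound preincubation, then 25 min nitrocefin reaction, 25 °C / Technique: plate fluorescence quenching by hydrolysis product, ex 480/em 530 nm / Repeats: singlicate testing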
VIM-2 inhibitor – VIM-2 metallo-beta-lactamase inhibitors, primary screen, biochemical, epi-absorbance readout, Pseudomonas aeruginosa enzyme. inhibition, % at 5.6 µM. purified VIM-2, nitrocefin hydrolysis, epi-absorbance fluorescence. 290,000 compounds, 0.89% hits. AID 1527, 2009;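 active means inhibition above the mean of all tested compounds plus 3 SD, cutoff set per screening run, cut at about 7.5% in these data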;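 further: red hydrolysis product quenches plate fluorescence so inhibitors raise well fluorescence; 0% = enzyme with DMSO and 100% = DMSO without enzyme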
IMP-1 inh-2 – IMP-1 metallo-beta-lactamase inhibitors, confirmation, selectivity assay for selective VIM-2 inhibitor project, biochemical, epi-absorbance readout, triplicate. shares compounds with VIM-2 inhibitor. purified IMP-1, nitrocefin hydrolysis, epi-absorbance fluorescence. inhibition, % at 5.6 µM. 1,300 tested, under 10 active. AID 1856, 2009; call rule not given here;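 further: 0% = enzyme with vehicle and 100% = vehicle without enzyme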
VIM-2 FRET ctr – VIM-2 inhibitors in FRET format, confirmation, artefact control for selective VIM-2 inhibitor project, biochemical, epi-absorbance artifact exclusion | shares compounds with VIM-2 inhibitor | purified VIM-2, CCF2 FRET substrate hydrolysis | inhibition, % at 5.6 µM | 1,300 compounds, 23% hits;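 active means inhibition above the mean of all tested compounds plus 3 SD, cut at about 19% in these data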;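 further: 0% = VIM-2 plus DMSO and 100% = no enzyme wells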
TEM-1 counter – TEM-1 serine beta-lactamase inhibitors, counter-screen for VIM-2 inhibitor project, biochemical, epi-absorbance, HTS. shares compounds with VIM-2 inhibitor. Purified TEM-1, nitrocefin hydrolysis, epi-absorbance fluorescence. inhibition, % at 5.6 µM. 1,300 compounds, 3% hits. AID 1866, 2009;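 active means inhibition above that campaign's mean inhibition plus 3 SD, cut at about 0.46% in these data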;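 further: 0% = TEM-1 with DMSO and 100% = TEM-1 with 100 µM potassium clavulanate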
Target sequence (P62593 whole entry, looked up): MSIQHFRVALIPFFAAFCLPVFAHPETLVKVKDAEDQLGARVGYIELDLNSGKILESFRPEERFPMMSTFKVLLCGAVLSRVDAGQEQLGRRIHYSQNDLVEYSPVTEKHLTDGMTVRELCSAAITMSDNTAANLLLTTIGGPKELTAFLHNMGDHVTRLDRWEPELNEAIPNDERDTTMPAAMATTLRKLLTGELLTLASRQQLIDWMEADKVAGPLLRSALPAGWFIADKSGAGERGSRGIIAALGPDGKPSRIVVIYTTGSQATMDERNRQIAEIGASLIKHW
VIM-2 inh conf – VIM-2 metallo-beta-lactamase inhibitors, confirmation, biochemical, epi-absorbance, hits shared with IMP-1 screen | inhibition, % at 5.6 µM | 1,300 compounds, 96% hits | shares compounds with VIM-2 inhibitor | purified VIM-2, nitrocefin hydrolysis;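 active means inhibition of the VIM-2 beta-lactamase enzyme above about 11% from the earlier first-round screen, limit read from the data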;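 further: 0% = VIM-2 with DMSO and 100% = buffer wells without enzyme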
* marks the source's active call; other numbers are inactive results; ? = inconclusive; nt = no result given. Shown are actives, neighbours in structure and some others; about 2.6% of the full set was active somewhere.

SMILES	Runt-SMMHC FRET	RanGTP-Imp inh	Runt-CBFb FRET	IMP-1 inh-1	VIM-2 inhibitor	IMP-1 inh-2	VIM-2 FRET ctr	TEM-1 counter	VIM-2 inh conf
CCCC[n+]1ccn(-c2nc3ccccc3nc2[N-]S(=O)(=O)c2cccs2)c1	18	3	21	-5	19*	-3	10	-6	21*
CCCN(CCC)CCCNc1ccc2nnc(-c3ccc(F)cc3)n2n1	1	3	-2	-3	18*	-3	0	-6	22*
CC(=O)N/N=C/c1cc(C(C)C)cc(/C=N/NC(C)=O)c1O	86	-182	-82	0	34*	-1	12	-2	47*
CN(CCC#N)C(=O)CSc1nnc(-c2c[nH]c3ccccc23)o1	nt	-1	nt	-2	-1	nt	nt	nt	nt
CCCc1nc(N2CCOCC2)c(C#N)c2c1CCCC2	-6	0	1	1	0	nt	nt	nt	nt
COc1cccc(/C=C2\SC(=O)N(CC(=O)NC3C=CS(=O)(=O)C3)C2=O)c1 (stereo not given)	nt	4	nt	0	-2	nt	nt	nt	nt
COc1ccc(/C=C2/SC(=S)N(CCCC(=O)N3CCN(C)CC3)C2=O)cc1	nt	-1	nt	1	17*	-2	4	-6	31*
CCN(CC)CCOc1cc2c(nn1)Oc1ccccc1N2C	1	-2	-2	1	18*	-3	2	-7	20*
COC(=O)c1nc(NC(=O)c2cc(OC)c(OC)c(OC)c2)n[nH]1	nt	4	nt	-1	-2	nt	nt	nt	nt
O=C1N=C(c2ccccc2)C(c2ccccc2)N1 (stereo not given)	3	-1	2	-3	15*	-2	-5	-6	51*
CC(Oc1cc2oc(=O)c3c(c2cc1Cl)CCC3)C(=O)NCC1CCC(C(=O)O)CC1 (stereo not given)	nt	0	nt	-1	7	nt	nt	nt	nt
O=C(NC(=S)Nc1ccccc1N1CCCC1)c1cccc(F)c1	2	3	12	-2	13*	-4	19*	-9	6
Cc1ccc(NC(=O)C2CC2c2ccccc2)c([N+](=O)[O-])c1 (stereo not given)	nt	-4	nt	0	-1	nt	nt	nt	nt
CN(C)CCNc1ccc(-c2nn(C)c(=O)c3ccccc23)cc1[N+](=O)[O-]	1	-3	-3	-4	79*	-2	0	-5	83*
CCCCOC(=O)c1ccc(NC(=O)C(=O)NCCN(C)C)cc1	6	3	1	-3	-3	nt	nt	nt	nt
Cc1ccc(NC(=S)C2=C(O)c3ccccc3N(C)S2(=O)=O)cc1	4	-2	10	1	1	nt	nt	nt	nt
Cc1nc(C)c(-c2csc(Nc3cccnc3)n2)s1	2	-1	0	-5	30*	-3	-6	-7	45*
CCc1c(C)nc2ncnn2c1NCCc1ccc(OC)c(OC)c1	-2	2	0	-1	34*	-2	-2	-4	55*
Cc1cc(OCC(=O)NCc2cccnc2)c2c(C)cc(=O)oc2c1	nt	3	nt	-2	2	nt	nt	nt	nt
CCOC(=O)CC1C(=O)NCCN1C(=O)c1cc2c(=O)n3cccc(C)c3nc2s1 (stereo not given)	15	-4	9	-5	14*	-3	-6	-3	26*
Cc1ccc(-c2nn(C)c(=O)c3ccccc23)cc1S(=O)(=O)NCCO	-5	?	0	-3	-2	nt	nt	nt	nt
Cc1cc(NC(=O)COc2coc(CN3CCN(c4ccccc4F)CC3)cc2=O)no1	nt	1	nt	nt	nt	nt	nt	nt	nt
CC12CCCCC1N(O)C(=O)C(=O)N2O (stereo not given)	-5	-1	-1	-1	20*	-3	34*	-5	19*
O=C(COc1ccc(Br)cc1)NCCCn1ccnc1	nt	?	nt	1	1	nt	nt	nt	nt
COC(=O)c1c(NC(=O)c2ccccc2F)sc(C(=O)N2CCOCC2)c1C	nt	-1	nt	-2	13*	-3	1	-7	20*
SMILES	Runt-SMMHC FRET	RanGTP-Imp inh	Runt-CBFb FRET	IMP-1 inh-1	VIM-2 inhibitor	IMP-1 inh-2	VIM-2 FRET ctr	TEM-1 counter	VIM-2 inh conf
COc1cc(CCNc2ccc3nnc(-c4ccccc4)n3n2)cc(OC)c1OC	0	2	-1	-2	19*	-2	0	-1	22*
Cc1cc(=O)oc2cc(OCC(=O)NC3CCN(Cc4ccccc4)CC3)ccc12	nt	2	nt	-2	4	nt	nt	nt	nt
CCCc1cc(SCC(=O)Nc2c(C)n(C)n(-c3ccccc3)c2=O)n2c(nc3ccccc32)c1C#N	63	7	10	2	4	nt	nt	nt	nt
Cn1c(C(=O)NCCCN2CCCC2=O)cc2c(=O)n(C)c3ccccc3c21	2	-2	3	-3	13*	-3	-3	-6	29*
CCOC(=O)c1cnc(-n2nc(C)cc2C)nc1Nc1ccccc1OC	-8	nt	-12	-5	-2	nt	nt	nt	nt
C/C(=N\NC(=O)c1ccccc1)c1ccc(-n2ccnc2)cc1	-4	-1	0	-2	0	nt	nt	nt	nt
Cc1ccc(CNC(=O)CNC(=O)c2ccc(Br)o2)cc1	nt	-1	nt	0	1	nt	nt	nt	nt
O=C(O)c1csc(-n2nc(-c3ccccc3)cc2C(F)(F)F)n1	-1	0	1	-4	36*	-3	-1	-5	6
Cc1cccc(Nc2c3c(nc4ncnn24)CCC3)c1	-6	-1	-1	-2	13*	-3	-5	-5	29*
COc1cnc(-c2ccccn2)nc1Oc1cccc(Cl)c1	4	-1	1	-4	17*	-4	-31	-4	36*
Cn1nc(-c2ccc(NCCO)c([N+](=O)[O-])c2)c2ccccc2c1=O	-3	7	-3	-3	16*	-4	3	-8	45*
